High-throughput results from PubChem BioAssay.
Hits are enriched below; roughly 2.7% of the tested compounds scored in any of these assays.
CHO parental Ca: counter-screen for OX1R antagonists: effect in parental CHO cells. parental CHO-K1, ATP-induced calcium, Fluo-8 fluorescence. inhibition, % at 5.6 µM. actives 0.63% (n = 330,000). AID 463079;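 active = inhibition above that plate's mean sample inhibition plus 3 SD, cut at about 26% in these data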;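 note: 0% = ATP-challenged DMSO wells and 100% = DMSO wells without ATP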
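Assay system – parental CHO cells · Reagent – ATP stimulus · Detection – intracellular calcium via Fluo-8 no-wash fluorescent dye · Evaluation – percent inhibition of ATP-evoked calcium rise, normalized to controls · Controls – ATP wells versus no-ATP DMSO wells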
OX1R antag-1: blocks the human orexin 1 receptor. O43613. OX1R-expressing cells, FRET antagonist read-out. inhibition, % at 6.6 µM. actives 1.8% (n = 330,000); in the data active = inhibition mostly above about 38%, no sharp cut-off; inactive = mostly below about 40%;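 note: 0% = agonist challenge alone and 100% = reference antagonist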
OXTR agonist: human OXTR agonism; activation, % at 3 µM; CHO-OTR cells, Fluo-8 calcium fluorescence; normalized: DMSO 0%, oxytocin 100%; P30559; AID 2435; actives 0.32% (n = 320,000);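 active = activation above the mean of all tested compounds plus 3 SD, cutoff set per screening run, cut at about 20% in these data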;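 note: peak over basal fluorescence ratio from a 100 s FLIPR kinetic read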
Target sequence (P30559 whole entry, looked up): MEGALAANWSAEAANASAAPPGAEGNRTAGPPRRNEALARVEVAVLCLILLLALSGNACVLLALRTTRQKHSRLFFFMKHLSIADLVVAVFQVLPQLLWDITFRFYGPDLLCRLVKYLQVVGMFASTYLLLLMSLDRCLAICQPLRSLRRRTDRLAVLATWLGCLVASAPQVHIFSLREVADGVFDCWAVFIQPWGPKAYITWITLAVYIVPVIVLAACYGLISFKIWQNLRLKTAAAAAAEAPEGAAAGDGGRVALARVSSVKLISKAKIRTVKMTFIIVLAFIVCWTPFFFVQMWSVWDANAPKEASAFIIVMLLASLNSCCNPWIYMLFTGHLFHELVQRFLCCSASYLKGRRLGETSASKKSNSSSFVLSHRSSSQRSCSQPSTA
OXTR potentiate: potentiates the human oxytocin receptor response; P30559; CHO-OTR cells, Fluo-8 calcium fluorescence, potentiator mode; 0% = oxytocin EC15, 100% = EC100; activation, % at 3 µM; actives 0.061% (n = 320,000); AID 2445;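 active = activation above that plate's cutoff, the mean activation of tested compounds plus 3 SD, cut at about 6.6% in these data, passing the limit was not always enough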;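 note: 100% uses oxytocin at 75 nM as the full agonist control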
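test system = CHO-OTR cells, human receptor | compound = single-point 3.0 µM | schedule = 6 min compound pre-incubation at room temperature, 100 s kinetic read | signal = Fluo-8 no-wash calcium dye fluorescence, excitation 470-495 nm, emission 515-575 nm | repeats = single well per compound, singlicate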
OX1R antag-2: blocks the human orexin 1 receptor | inhibition, % at 5 µM | CHO/OX1R cells, Fluo-8 calcium fluorescence, orexin A | AID 434989 | O43613 | actives 0.43% (n = 330,000);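 active = inhibition above its plate's threshold, mean inhibition of all tested compounds on the plate plus 3 SD, cut at about 37% in these data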;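 note: 0% = orexin A challenge wells and 100% = SB-334867-A antagonist wells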
V1aR counter: activates human V1a receptor in oxytocin agonist counter-screen | activation, % at 3 µM | CHO-V1R cells, Fluo-8 calcium fluorescence, agonist mode; 0% DMSO, 100% 3 nM vasopressin | actives 0.25% (n = 320,000) | AID 2797 | P37288;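 active = activation above the mean activation of all tested compounds plus 3 SD, per screening run, cut at about 20% in these data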;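 note: signal is peak over basal fluorescence ratio across a 100 second FLIPR read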
An asterisk follows results filed as active; . = not tested or not shown.

SMILES | CHO parental Ca | OX1R antag-1 | OXTR agonist | OXTR potentiate | OX1R antag-2 | V1aR counter
O=C(CN1C(=O)c2ccc([N+](=O)[O-])cc2C1=O)Nc1ccccc1N1CCCC1 | -1 | 52* | -1 | -2 | 1 | -1
O=C(CSc1n[nH]c(=O)n1C1CC1)Nc1ccc(Cl)cc1Cl | 1 | -2 | 2 | -10 | -13 | 1
CCOC(=O)N1CCN(c2nc(-c3cccs3)nc3ccccc23)CC1 | -26 | 74* | -2 | -10 | 22 | -1
O=C(Nc1ccccn1)c1ccc(Cl)c(S(=O)(=O)N2CCc3ccccc32)c1 | 2 | 16 | 0 | -8 | 27 | 2
COc1ccc(S(=O)(=O)Nc2ccc(F)cc2)cc1N(C)S(=O)(=O)c1ccc(Cl)cc1 | -6 | 22 | 2 | -12 | -17 | 2
CS(=O)(=O)N1CCC(C(=O)Nc2cc(Cl)c(Cl)cc2Cl)CC1 | -6 | 5 | 2 | -19 | -10 | 4
CN(C)S(=O)(=O)c1cccc(COC(=O)Cc2c(F)cccc2Cl)c1 | 45* | 32 | 2 | -15 | -14 | 8
O=C(Nc1cccc(S(=O)(=O)N2CCCCC2)c1)C1CCC1 | -13 | 6 | 0 | -7 | -24 | 4
CCN1CCN(c2c(Cl)cccc2NC(=O)c2ccc([N+](=O)[O-])o2)CC1 | -15 | 56* | -1 | -7 | -14 | -1
CC1(c2ccc(OC(F)F)cc2)NC(=O)N(CC(=O)Nc2ccc3c(c2)OCO3)C1=O (stereo unspecified) | 40* | -2 | 39* | -10 | 38 | 45*
COc1ccc2[nH]c(C(=O)N/N=C/c3ccccc3OC)cc2c1 | -6 | 56* | -1 | -5 | -3 | 1
CC(=O)N1c2ccc(S(=O)(=O)N3CCC(C(=O)N4CCN(c5cc(Cl)ccc5C)CC4)CC3)cc2CC1C (stereo unspecified) | 43* | 10 | 12 | -13 | 38 | 12
COc1ccc(CCNC(=O)CN2C(=O)NC(c3ccccc3)(c3ccccc3)C2=O)cc1 | -16 | 36* | 1 | -9 | 24 | 1
CCOC(=O)CNC(=O)C1Cc2ccccc2CN1S(=O)(=O)c1cccs1 (stereo unspecified) | -19 | 8 | 1 | 0 | -15 | 1
O=C(CNC(=O)N1CC(=O)Nc2ccccc21)Nc1nccs1 | -6 | 2 | 0 | 1 | -4 | 0
COc1ccc(C)cc1NC(=O)c1nn(-c2ccccc2)cc1OC | -17 | 48* | -1 | -6 | 17 | 1
CCOC(=O)c1c(S(=O)(=O)NCc2ccc(C)o2)c(C)n(C)c1C | -5 | 16 | 0 | -13 | -21 | 0
COCCCNC(=O)Cn1cnc(C(=O)Nc2ccc(C)c(C)c2)n1 | -4 | 2 | . | . | -14 | .
COC(=O)Cn1c(=NC(=O)c2cc(-c3cccs3)nc3ccccc23)sc2cc(S(N)(=O)=O)ccc21 | 36* | 12 | 2 | -6 | 20 | 2
Cc1ccc(NC(=O)c2ccccc2NS(=O)(=O)c2ccc(Cl)s2)cc1S(=O)(=O)N1CCOCC1 | 1 | 63* | 17 | -14 | 21 | 13
CN(C)c1ccc(/C=C/C(=O)c2cccnc2)cc1 | 49* | 4 | 90* | -19 | 68* | 86*
COc1ccccc1C(=O)NC(=O)CSc1nncn1C | 40* | -5 | 2 | -5 | 1 | 4
Cc1nnc(N/N=C/c2cccc(C(F)(F)F)c2)n1N | -9 | 22 | 0 | -11 | -1 | 1
N#Cc1ccc(NC(=O)CNc2cc(S(=O)(=O)N3CCOCC3)ccc2NCC2CCCO2)cc1 (stereo unspecified) | 39* | -2 | 0 | 3 | -24 | -1
CN(C)CCCN1C(=O)c2cccc3cccc(c23)C1=O | -9 | 56* | 1 | 5 | -12 | 0
SMILES | CHO parental Ca | OX1R antag-1 | OXTR agonist | OXTR potentiate | OX1R antag-2 | V1aR counter
CC[C@]12c3[nH]c4cc(CCC(=O)N(C)C)ccc4c3CCN1C(=O)[C@@H](CC(=O)NCc1ccco1)C[C@@H]2C(=O)N1CCN(C(=O)C2CC2)CC1 | -8 | 13 | . | . | -13 | .
Cc1c(C(=O)O)c(O)cc2c1C(=O)c1c(O)c([C@@H]3O[C@H](CO)[C@@H](O)[C@H](O)[C@H]3O)c(O)c(O)c1C2=O | 11 | 71* | 5 | 1 | -9 | 1
Cc1cc(/C=C2\C(=N)N3N=C(c4ccco4)SC3=NC2=O)c(C)n1Cc1ccccc1 | 41* | 10 | 36* | -17 | 104* | 54*
COc1ccc2c(c1)c1nnc(SCC(=O)NC3CC3)nc1n2C | -10 | 85* | -1 | 1 | -11 | -1
CC(NC(=O)COC(=O)/C=C/c1ccc(Cl)cc1)c1ccccc1 (stereo unspecified) | -2 | 13 | 0 | -14 | -10 | 2
CCOC(=O)Nc1ccc(C(N)=O)cc1 | 0 | 2 | 1 | -1 | -8 | 1
CC(=O)n1c2ccccc2c2c1c1ccccc1n2C | -20 | 61* | 0 | -9 | -1 | 0
CC(OC(=O)c1cc(S(=O)(=O)N(C)c2ccccc2)ccc1Cl)C(=O)Nc1ccc2c(c1)OCCO2 (stereo unspecified) | -5 | 46* | 0 | -3 | -16 | 0
COc1ccc(C(CC(=O)Nc2cc(C)ccn2)N2Cc3ccccc3C2=O)cc1 (stereo unspecified) | -10 | 14 | -1 | -9 | -20 | 1
Cc1ccc2nsnc2c1S(=O)(=O)N1CCN(C(=O)C2CCCO2)CC1 (stereo unspecified) | -19 | 69* | 1 | -5 | -12 | 0
Cc1ccccc1OCCOC(=O)c1ccc(S(=O)(=O)N2CCCC2)cc1 | 30* | 9 | 2 | -8 | 11 | 2
O=C(CN1CCN(S(=O)(=O)c2ccc(F)cc2)CC1)Nc1ccc(F)cc1F | -13 | 17 | 0 | -2 | -20 | 0
COC(=O)C1=C(O)/C(=C\c2cc(C)n(-c3ccc(F)cc3)c2C)N=C1C | 5 | 28 | 0 | 2 | -2 | 0
N/C(=N\OC(=O)CCCN1C(=O)c2ccccc2C1=O)c1ccc(Br)cc1 | -5 | 19 | 0 | -9 | -16 | 0
O=C(CSc1ncnc2sc3c(c12)CCCC3)N1CCC(c2noc3ccc(F)cc23)CC1 | -8 | 6 | 0 | -3 | -15 | 0
O=C(c1cc(COc2ccc3ncccc3c2)on1)N1CCCC(O)C1 (stereo unspecified) | -3 | 29 | 10 | -8 | -8 | 5
COc1ccccc1/C=N/NC(=O)c1cccc(OC(F)(F)C(F)F)c1 | -5 | 3 | -2 | -5 | -21 | -1
CN(C)S(=O)(=O)c1ccc(Cl)c(C(=O)NC2=NCCS2)c1 | -17 | 10 | 0 | -8 | -17 | 1
CCNC(=O)O/N=C1\CCCCC1c1ccc([N+](=O)[O-])cc1[N+](=O)[O-] (stereo unspecified) | -3 | 46* | 1 | 10 | -16 | 0
